Assay results: ChEMBL document CHEMBL4229396, “Synthesis, structure and bioactivity of primary sulfamate-containing natural products” (Bioorg Med Chem Lett, 2018)
Converted amounts (≈) assume the structure as drawn.

How the values were obtained:
Carbonic anhydrase 9 = Carbonic anhydrase 9 (Homo sapiens, UniProt Q16790); assay: Inhibition of recombinant human CA9 expressed in Escherichia coli assessed as reduction in CO2 hydration by stopped flow assay
Procedure, shortened: (§1)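 Stopped-flow assay following the CA-catalysed hydration of CO2 (the physiological reaction); Ki values from three determinations, errors within ±5% of the reported value.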

Staphylococcus aureus [1] = assay: Antibacterial activity against Staphylococcus aureus ATCC 43300 at 20 uM relative to control; type: functional
Procedure, shortened: (§2)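 Screened by CO-ADD at a single concentration of 20 µM; growth inhibition above 50% at this concentration was classed as a hit. Strains and sources are given in Supplementary Information.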

Pseudomonas aeruginosa = assay: Antibacterial activity against Pseudomonas aeruginosa ATCC 27853 at 20 uM relative to control; type: functional; procedure, shortened: as §2
Escherichia coli [2] = assay: Antibacterial activity against Escherichia coli ATCC 25922 at 20 uM relative to control; type: functional; procedure, shortened: as §2
Acinetobacter baumannii = assay: Antibacterial activity against Acinetobacter baumannii ATCC 19606 at 20 uM relative to control; type: functional, ATCC 19606 = CIP 70.34 = JCM 6841; procedure, shortened: as §2
Carbonic anhydrase 1 = Carbonic anhydrase 1 (Homo sapiens, UniProt P00915); assay: Inhibition of recombinant human CA1 expressed in Escherichia coli assessed as reduction in CO2 hydration by stopped flow assay; procedure, shortened: as §1
Chain of Carbonic anhydrase 1 (P00915 whole entry): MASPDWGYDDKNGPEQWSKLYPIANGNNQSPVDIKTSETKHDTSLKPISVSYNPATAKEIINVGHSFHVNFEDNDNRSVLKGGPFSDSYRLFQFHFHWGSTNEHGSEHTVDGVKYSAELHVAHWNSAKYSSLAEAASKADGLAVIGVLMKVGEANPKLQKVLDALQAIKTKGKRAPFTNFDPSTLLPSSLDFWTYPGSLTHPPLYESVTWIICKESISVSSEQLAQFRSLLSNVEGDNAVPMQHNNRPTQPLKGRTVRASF

Candida albicans = assay: Antifungal activity against Candida albicans ATCC 90028 at 20 uM by resazurin dye based assay relative to control; type: functional; procedure, shortened: as §2
Escherichia coli [3] = assay: Antibacterial activity against Escherichia coli ATCC 25922; type: functional
Carbonic anhydrase 2 = Carbonic anhydrase 2 (Homo sapiens, UniProt P00918); assay: Inhibition of recombinant human CA2 expressed in Escherichia coli assessed as reduction in CO2 hydration by stopped flow assay; procedure, shortened: as §1
Staphylococcus aureus [4] = assay: Antibacterial activity against Staphylococcus aureus ATCC 43300; type: functional
Klebsiella pneumoniae = assay: Antibacterial activity against Klebsiella pneumoniae ATCC 700603 at 20 uM relative to control; type: functional; procedure, shortened: as §2
[5] = Cytotoxicity against HEK293 cells; type: cell-based; conditions: human
Carbonic anhydrase 4 = Carbonic anhydrase 4 (Homo sapiens, UniProt P22748); assay: Inhibition of recombinant human CA4 expressed in Escherichia coli assessed as reduction in CO2 hydration by stopped flow assay; procedure, shortened: as §1
Chain of Carbonic anhydrase 4 (P22748 whole entry): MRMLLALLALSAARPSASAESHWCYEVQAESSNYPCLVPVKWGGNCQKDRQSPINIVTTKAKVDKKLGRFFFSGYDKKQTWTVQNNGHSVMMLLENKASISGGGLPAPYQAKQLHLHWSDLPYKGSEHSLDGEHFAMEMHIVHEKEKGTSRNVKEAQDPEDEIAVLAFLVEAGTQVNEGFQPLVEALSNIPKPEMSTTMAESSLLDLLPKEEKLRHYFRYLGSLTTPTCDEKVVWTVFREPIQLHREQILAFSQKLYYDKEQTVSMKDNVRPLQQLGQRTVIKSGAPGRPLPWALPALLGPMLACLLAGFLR

Cryptococcus neoformans = assay: Antifungal activity against Cryptococcus neoformans var. grubii H99 ATCC 208821 at 20 uM by resazurin dye based assay relative to control; type: functional; procedure, shortened: as §2

Nc1nc(Cl)nc2c1ncn2[C@@H]1O[C@H](COS(N)(=O)=O)[C@@H](O)[C@H]1O
Ki (Carbonic anhydrase 9): 0.143 µM
Activity (Staphylococcus aureus [1]): <=50%
Activity (Pseudomonas aeruginosa): <=50%
Activity (Escherichia coli [2]): >50%
Activity (Acinetobacter baumannii): <=50%
Ki (Carbonic anhydrase 1): 0.167 µM
Activity (Candida albicans): <=50%
MIC (Escherichia coli [3]): 5 µM (≈ 1.9 µg/mL)
Ki (Carbonic anhydrase 2): 0.0652 µM
MIC (Staphylococcus aureus [4]): > 20 µM
Activity (Klebsiella pneumoniae): <=50%
CC50 [5]: < 0.15 µM
Ki (Carbonic anhydrase 4): 0.234 µM
Activity (Cryptococcus neoformans): <=50%

Nc1ncnc2c1ncn2[C@@H]1O[C@H](COS(N)(=O)=O)[C@@H](O)[C@H]1O
Ki (Carbonic anhydrase 9): 3.1 µM
Activity (Staphylococcus aureus [1]): >50%
Activity (Pseudomonas aeruginosa): <=50%
Activity (Escherichia coli [2]): <=50%
Activity (Acinetobacter baumannii): <=50%
Ki (Carbonic anhydrase 1): 6.35 µM
Activity (Candida albicans): <=50%
MIC (Escherichia coli [3]): > 20 µM
Ki (Carbonic anhydrase 2): 3.41 µM
MIC (Staphylococcus aureus [4]): 10 µM (≈ 3.46 µg/mL)
Activity (Klebsiella pneumoniae): <=50%
CC50 [5]: 0.8 µM
Ki (Carbonic anhydrase 4): 4.45 µM
Activity (Cryptococcus neoformans): <=50%
